Assay outcomes from PubChem BioAssay.
This is a sample that favours compounds with a hit; in the whole collection about 2.1% have one here.
Hsp70 activator = transcriptional activators of Hsp70. HeLa Hsp70 promoter luciferase reporter, luminescence; scaled: vehicle 0, proteasome-inhibitor control 100%. activation, % at 10 µM. hit rate 0.04% among 200,000. AID 1203;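 active = activation above the mean across all tested compounds plus 3 SD, cutoff set per campaign, cut at about 5.5% in these data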;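 note: 100% = MG132 at 30 µM as the positive control and 0% = DMSO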
Dynein transport = blocks dynein driven cargo transport along microtubules | 3617.4 mouse cells, GR-EGFP nuclear translocation imaging; test concentration mostly 20 µM; stimulated with dexamethasone, 1 µM; hits give low values | z-score, hits read low | hit rate 0.47% among 220,000;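 active = plate z-score of nuclear minus cytoplasmic receptor signal below a set negative limit, without overly bright fluorescence or cell loss, cut at about -3.5 in these data, passing the limit was not always enough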;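 note: z-score of nuclear minus cytoplasmic ring GR-EGFP intensity difference per well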
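Also added: dexamethasone, 1.0 µM final. Medium: tet-free, stripped-serum medium. Detection: fixed, Hoechst-stained cells imaged at 10x for EGFP. Read-out: nuclear-to-cytoplasmic GR-EGFP distribution per well. Times: induction 48 h, compound 1 h, agonist 30 min.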
Autophagy mod = modulators of autophagy | MEF GFP-LC3 puncta imaging; test concentration mostly 10 µM | calls only at 10 µM (by protocol) | hit rate 0.98% among 190,000;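 active = percentage of spot-positive cells more than 3 SD above its plate mean, without a fluorescence outlier flag or 80% toxicity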;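 note: spot-positive cell cutoff set from DMSO-treated cells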
b-catenin transl = modulators of beta-catenin nuclear translocation; HeLa beta-catenin nuclear translocation, immunofluorescence imaging; nuclear translocation activity, % at 5 µM; hit rate 0.3% among 190,000;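 active = nuclear translocation activity above 50% at 5 µM, with a well cell count of 50 or more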;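 note: per-cell ratio of nuclear to cytoplasmic median beta-catenin stain intensity; plate controls were DMSO negative control for no effect and GSK-3 inhibitor IX positive control for full effect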
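Technique: fluorescence imaging of beta-catenin antibody stain plus DAPI / Material: human HeLa cell line / Incubation: compound treatment 24 h, 37°C, 5% CO2 / Read-out basis: % activation of per-cell nuclear versus cytoplasmic median beta-catenin signal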
MT stabilizer = stabilizes microtubules in HeLa cells. AID 2205. % tubulin-high responders, % at 10 µM. HeLa tubulin immunostaining HCS, 24 h; share of cells brighter than vehicle mean+2SD. hit rate 0.83% among 200,000;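 active = plate Z-score above 3 for both tubulin-high and condensed-nucleus cell shares, with cell loss under 80%, at 10 µM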;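 note: anti alpha tubulin signal scored within the nucleus-defined area of each cell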
* = called active by the depositor; i = inactive; . = not tested or not shown; + = active, no number.

SMILES	Hsp70 activator	Dynein transport	Autophagy mod	b-catenin transl	MT stabilizer
O=C(NCCOc1ccccc1Cl)C(=O)c1c[nH]c2ccccc12	0	-1.2	i	0	3
O=C(Cn1ncc(Cl)c(Cl)c1=O)NC1CCS(=O)(=O)C1 (stereo not drawn)	.	-0.6	.	0	.
O=C(NC1CCCC1)C1CCCN1C(=O)Oc1ccccc1 (stereo not drawn)	0	-0.33	i	0	2
CC(Nc1nc(N2CCNCC2)nc2ccccc12)c1ccccc1 (stereo not drawn)	1	0.038	+	-1	4
Cc1nc2ccccc2n1-c1nc(-c2ccco2)cc(C(F)(F)F)n1	0	-0.36	+	12	32
CC(C)n1c(C(=O)OCC(=O)NCc2ccc3c(c2)OCO3)cc2sccc21	0	-0.89	i	-1	42*
CC1(C)c2ssc(=S)c2-c2ccccc2N1C(=O)c1ccco1	0	-1.3	i	-2	8
CCN1CCN(C(C)C(=O)NC2CCCCC2)CC1 (stereo not drawn)	.	-0.051	.	0	.
COc1cccc(-c2nnc3sc(-c4ccc(C)cc4)nn23)c1	0	-0.43	i	68*	33*
Cc1ccc(/C=C/C(=O)Nc2ccc([N+](=O)[O-])cc2)o1	0	-1	i	1	1
N#Cc1nc(Cc2ccccc2)oc1NCc1ccccc1	0	1.2	i	1	2
CC(=O)c1cccc(NC(=O)Nc2c(C)nn(C)c2C)c1	0	0.78	+	.	3
Cc1ccc(/C=N/NC(=O)c2ccc3c(c2)OCCO3)s1	.	1.2	.	66*	.
CCOC(=O)C1=C(C)Nc2ncnn2C1/C=C/c1ccccc1 (stereo not drawn)	0	-0.34	i	4	13
CCOc1ccc2nc(N3CCCC(C(=O)NCCCN4CCOCC4)C3)sc2c1 (stereo not drawn)	0	0.73	+	-1	5
Cc1ccc(NC(=S)NC(=O)c2ccc(F)cc2)cc1S(=O)(=O)Nc1cccc(Cl)c1	0	1.3	i	5	20*
O=C(Nc1ccc(S(=O)(=O)N2CCCC2)cc1)c1ccc2c(=O)n3c(nc2c1)CCCCC3	0	-0.15	i	-2	2
Cc1ccc(-c2cc(C(F)F)n3ncc(C(=O)Nc4c(C)nn(Cc5c(Cl)cccc5Cl)c4C)c3n2)cc1	0	-0.17	+	-3	6
CCC(NC(=O)c1cccc(Cn2cc([N+](=O)[O-])cn2)c1)c1ccc(C(C)C)cc1 (stereo not drawn)	0	-0.67	i	-6	1
COc1ccc(CN2CCN(C(=O)C3CCN(S(=O)(=O)c4cccs4)CC3)CC2)c(OC)c1OC	0	0.089	i	-1	4
CCCOC(=O)c1ccc(NC(=O)C(CC)CC)cc1	0	-0.028	i	0	3
Oc1c(C=NCc2ccc(F)cc2)[nH]c2ccc(Br)c(Cl)c12	0	-3.1	+	8	1
COc1ccc([N+](=O)[O-])cc1NC(=O)c1ccc(C)o1	0	0.025	i	-9	2
c1ccc(CCNc2ncnc3nc[nH]c23)cc1	0	0.91	i	0	3
O=C(NN1CCN(Cc2ccccc2)CC1)c1ccc(N2CCOCC2)c([N+](=O)[O-])c1	0	0.97	i	0	2
SMILES	Hsp70 activator	Dynein transport	Autophagy mod	b-catenin transl	MT stabilizer
COc1ccc(Cn2c3ccc(OC)cc3c3nc4ccccc4nc32)cc1	0	0.59	+	-1	8
O=c1oc2ccccc2c(Nc2cc3ccccc3cc2O)c1[N+](=O)[O-]	0	2.3	i	23	17*
Cc1ccc(C2Nc3ccccc3C(=O)N2Cc2ccco2)cc1 (stereo not drawn)	0	1.3	i	5	18*
Nc1cc(-c2cccc(Br)c2)nn1Cc1ccccc1	0	1.6	+	0	3
CC(C)c1ccc(C2C(C#N)=C(N)N3C(=C2C#N)Sc2ccccc23)cc1 (stereo not drawn)	0	-1	+	0	4
C=CCc1cc(Cl)ccc1OCCOCCNC(C)(C)C	0	-0.67	+	1	3
Cc1cnc(C(=O)N2CCCC(C(=O)c3ccc(Cl)cc3C)C2)cn1 (stereo not drawn)	0	1.5	i	1	2
CCOc1ccc(C(=O)NC(=S)NC2CCCC2)cc1[N+](=O)[O-]	0	-0.29	i	.	3
Nc1cc(-c2ccc(Br)cc2)nn1Cc1ccccc1	0	-0.065	i	1	2
CCC/C(O)=C1\C(=O)CC(C)(C)CC1=Nc1ccc(OC)cc1OC	0	2.9	i	76*	53
COc1ccc(CNCCNC(=O)c2nonc2N)cc1OC	0	0.73	i	-1	4
CC(C)(C)C(=O)Nc1cccc(-c2cc(-c3c(Cl)cccc3Cl)no2)c1	.	0.046	.	-1	.
COc1ccc(-c2cc(=O)c3ccccc3o2)cc1	.	-0.86	.	1	.
CCOC(=O)Nc1ccc2nc(N3CCCCCC3)sc2c1	.	0.46	.	84*	.
Nc1c(C(=O)N/N=C/c2ccc([N+](=O)[O-])cc2)sc2nnc(-c3ccccc3)c(-c3ccccc3)c12	.	-0.14	.	0	.
CN1CCN(c2ccc([N+](=O)[O-])cc2C(=O)c2ccc(Br)cc2)CC1	0	-0.7	i	64*	20*
O=C(O)/C=C/C(=O)NC1CC1	0	-0.66	i	-2	4
COc1cc(CC(=O)NCc2ccc3c(c2)OCO3)cc(OC)c1OC	0	-0.34	i	.	1
Cc1cccc(C(=O)N2CCN(C(=O)c3cccc(C)c3)C(C)C2)c1 (stereo not drawn)	0	1.4	+	.	4
CCCn1c(N)c(N(CCOC)C(=O)/C=C/c2ccc(C(=O)OC)cc2)c(=O)[nH]c1=O	0	-0.083	i	0	4
Cc1cc(=O)oc2cc(OCc3ccc(C(=O)OCC(=O)Nc4ccc(N(C)C)cc4)cc3)ccc12	0	1.8	i	1	3
CCOC(=O)Cn1c(C)[n+](CC(=O)c2ccccc2)c2ccccc21	.	-0.25	.	-4	.
O=C(Cn1c(=O)c(=O)n(Cc2ccccc2)c2ccc(Cl)cc21)Nc1ccc(F)cc1F	0	-0.86	i	0	26*
O=C(/C=C1\C(=O)Nc2ccccc21)/C=C1\C(=O)Nc2ccccc21	.	-4.4*	.	25	.
CCCc1cc(C(=O)N/N=C/c2ccc(CC)s2)c2ccccc2n1	0	-0.76	i	.	34*
CCCCC(=O)c1ccc(O)cc1O	0	-0.49	+	.	3
CCC(C)(C)c1ccc(OCCCC[n+]2ccc(C)cc2)c(C(C)(C)CC)c1	0	-3.6*	i	9	57
CCOc1cc(C(=O)N/N=C/C(Br)=C/c2ccccc2)cc(OCC)c1OCC	0	0.12	i	.	9.1*
O=C1CCC(C(=O)NCCCn2ccnc2)N1 (stereo not drawn)	0	2.2	+	-1	5
Cc1cc(/C=N/NC(N)=S)c(O)c(/C=N/NC(N)=S)c1	.	-1.7	.	-2	.
